# Screening results as filed in PubChem BioAssay.
# A selection: hits, their analogues and other compounds. The true share with any hit is near 2.3%.
# UCH37 inh = human UCH37 deubiquitinating enzyme inhibition; AID 588478; 0.33% of 330,000 active; purified proteasome/UCH37, Ub-AMC cleavage fluorescence; inhibition, % (no concentration beside the values); Q9Y5K5;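 active means mean inhibition over replicate wells above about 20%, limit read from the data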;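 further: 0% = compound-free wells with enzyme and 100% = wells lacking proteasome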
# Target sequence (Q9Y5K5 whole entry, looked up): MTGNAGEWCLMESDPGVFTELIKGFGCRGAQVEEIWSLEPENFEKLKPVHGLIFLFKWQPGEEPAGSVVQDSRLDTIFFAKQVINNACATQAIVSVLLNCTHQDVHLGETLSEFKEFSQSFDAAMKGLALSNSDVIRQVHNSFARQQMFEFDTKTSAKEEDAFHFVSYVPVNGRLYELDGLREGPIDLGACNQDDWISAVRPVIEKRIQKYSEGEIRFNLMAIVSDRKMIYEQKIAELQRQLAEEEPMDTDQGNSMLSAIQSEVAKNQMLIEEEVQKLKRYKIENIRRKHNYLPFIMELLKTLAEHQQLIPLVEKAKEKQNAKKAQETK
#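 System: Proteasome-associated human UCH37 deubiquitinase; Input: 0.15 nM proteasome in added enzyme buffer; Also added: Ub-AMC substrate from 1 µM stock; Incubation: 30 min compound-proteasome preincubation then 25 min substrate reaction, room temperature; Detection: fluorescence, ex 355 nm, em 460 nm; Read-out: % inhibition of Ub-AMC cleavage fluorescence; Benchmarks: no-proteasome and no-compound wells.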
# PP1 inh = blocks human PP1-alpha phosphatase, a PP5 counter-screen. P62136. purified PP1alpha, OMFP fluorescence. inhibition, % at 6.7 µM. 0.9% of 320,000 active;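 active means inhibition above the mean inhibition of all tested compounds plus 3 SD, computed separately for each screening campaign, cut at about 15% in these data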
# Target sequence (P62136 whole entry, looked up): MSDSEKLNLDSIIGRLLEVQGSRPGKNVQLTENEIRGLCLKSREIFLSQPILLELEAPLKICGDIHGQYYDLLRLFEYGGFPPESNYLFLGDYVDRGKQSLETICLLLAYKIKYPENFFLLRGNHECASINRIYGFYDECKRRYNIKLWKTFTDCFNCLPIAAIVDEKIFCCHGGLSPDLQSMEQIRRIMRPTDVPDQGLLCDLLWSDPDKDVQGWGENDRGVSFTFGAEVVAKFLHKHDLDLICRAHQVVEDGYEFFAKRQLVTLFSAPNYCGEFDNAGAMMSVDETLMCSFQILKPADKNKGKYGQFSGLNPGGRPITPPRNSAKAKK
# CTSL1 counter = cathepsin L1 inhibition, PFM18AAP counter-screen; AID 1906; 0.49% of 300,000 active; recombinant F. hepatica cathepsin L1, Z-Leu-Arg-MCA fluorescence; inhibition, % at 5.96 µM;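 active means inhibition above the mean of all tested compounds plus 3 SD, set per screening campaign, cut at about 17% in these data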;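 further: 0% = plate median of test compound wells and 100% = 1 µM Z-Phe-Ala-diazomethylketone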
# UBC13 polyUb = blocks human UBC13 polyubiquitin chain formation | P61088 | TR-FRET | inhibition, % at 20 µM | 0.47% of 330,000 active; in the data active means inhibition above about 45%, passing the limit was not always enough
# PP5 primary = PP5 (human) phosphatase inhibition. P53041. purified PP5c, OMFP substrate fluorescence. inhibition, % at 6.7 µM. 0.18% of 320,000 active. AID 1987;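 active means inhibition above the campaign's mean inhibition across all tested compounds plus 3 SD, cut at about 9.5% in these data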;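 further: 0% = DMSO only and 100% = 100 µM cantharidin control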
# PREPL inhibitor = inhibits the human prolyl oligopeptidase-like enzyme; inhibition, % at 5.96 µM; recombinant PREPL, fluorescence polarization activity-based probe; 0.68% of 320,000 active; Q4J6C6; in the data active means inhibition above about 43%;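 further: 0% = enzyme with DMSO and 100% = wells lacking enzyme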
# PP1 inh confirm = human PP1 phosphatase inhibition, confirmation | 52% of 1,900 active | purified PP1alpha, OMFP substrate fluorescence | inhibition, % at 6.7 µM | AID 2358 | shares compounds with PP1 inh;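 active means mean PP1 inhibition above a set limit taken from the earlier primary screen, cut at about 15% in these data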
# PP5 counter = PP5 phosphatase inhibition, counter-screen for PP1 inhibitors | shares compounds with PP1 inh | purified PP5c, OMFP fluorescence | inhibition, % at 6.7 µM | 4% of 1,900 active;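 active means mean PP5 inhibition over triplicate wells above about 9.5% taken from the earlier PP1 screen, limit read from the data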
# Active calls of the source: *; / = not tested or not shown.
SMILES,UCH37 inh,PP1 inh,CTSL1 counter,UBC13 polyUb,PP5 primary,PREPL inhibitor,PP1 inh confirm,PP5 counter
CCCOc1c(Cl)cc(C=NO)cc1OCC,2.7,/,/,/,/,/,/,/
COc1ccc(Cl)cc1/C=C/c1ccc2cccc(O)c2n1,-1.3,17.8*,-1.6,-21.9,2.3,7.2,16.4*,-2.6
COc1cc(C=NN=C(N)c2nonc2N)cc(OC)c1OC,3.6,/,/,/,/,/,/,/
CCOC(=O)Cc1cc(=O)n2[nH]c(-c3ccc(C)cc3)cc2n1,-7.0,18.2*,0.5,6.3,-3.0,5.4,10.3,1.1
Oc1c(C(c2ccccc2Cl)N2CCCC2)ccc2cccnc12 (stereo not given),-7.6,20.7*,3.1,10.4,-1.4,-2.3,10.8,0.4
O=C(NN=Cc1c(O)ccc2ccccc12)c1ccc(Cn2cccn2)o1,-91.5,/,/,/,/,/,/,/
CC1(C)Cc2cccc(OCC(=O)Nc3cccnc3)c2O1,0.3,-5.0,-2.5,1.7,-0.5,1.3,/,/
COc1cc(OC)cc(-c2c(-c3cccs3)c3cc(-c4ccc(SC)cc4)ccc3n2C)c1,2.5,3.3,/,39.3,0.4,29.8,/,/
CCOC(=O)c1cc(C)n(CCc2ccccc2)c1C,2.4,1.9,-0.9,-6.4,2.3,2.0,/,/
COc1cccc(CN2C(=O)C3CCCN3c3ccc(S(=O)(=O)N4CCOCC4)cc32)c1 (stereo not given),/,26.1*,2.5,5.5,1.6,-13.0,25.3*,0.2
Cc1c(CCC(=O)O)c(=O)oc2c(C)c(OCc3cc4c(cc3Cl)OCO4)ccc12,-2.0,20.4*,3.9,0.8,-1.5,-7.4,5.7,-2.5
O=C(CSc1ccc(Cl)cc1)Nc1ccc(NC(=O)c2ccco2)cc1,0.9,-0.2,1.2,-0.4,-1.9,-4.6,/,/
Cc1nn(C)cc1CNC(=O)C1C2CCC(O2)C1C(=O)O (stereo not given),/,61.9*,-1.5,-15.5,69.7*,7.5,37.4*,40.9*
C/C(=N\NC(=O)COc1ccc(C)cc1C(C)C)c1ccc(-n2ccnc2)cc1,/,17.8*,3.2,11.4,0.4,-11.0,17.5*,-0.5
CCc1ccccc1NC(=O)COc1ccc2c(=O)c(Oc3cc(C)ccc3C)coc2c1,/,-0.7,1.3,-12.1,-0.6,-1.1,/,/
Cc1ccc2nc(N3C(=O)C(O)=C(C(=O)c4ccco4)C3c3cccs3)sc2c1 (stereo not given),-4.6,28.4*,7.3,-13.2,2.7,30.9,28.0*,0.0
Cc1cc2ccccn2c1C(C[N+](=O)[O-])c1ccc(N(C)C)cc1 (stereo not given),-4.3,19.5*,3.4,-47.5,2.7,21.6,4.4,9.8*
O=C(CSc1nnc(SCc2ccc(Cl)cc2)s1)N/N=C/c1c[nH]c2ccccc12,/,25.1*,3.5,/,2.1,11.6,31.6*,0.7
O=C(N/C(=C/c1ccc([N+](=O)[O-])cc1)C(=O)N1CCCC1)c1ccccc1,7.9,0.2,1.1,-11.0,3.4,4.7,/,/
COc1ccc(-n2nc(C(=O)O)cc2-c2ccccc2)cc1,4.7,26.2*,3.9,-1.2,0.4,4.8,24.4*,-4.7
COC(=O)C(=NNc1ccccc1C(=O)OC)C(C)=NO,-25.6,/,/,/,/,/,/,/
COc1cc(C=NNC(=O)CCc2c(C)n[nH]c2C)ccc1O,-2.6,/,/,/,/,/,/,/
O=C(/C=C/c1cn(-c2ccccc2)nc1-c1cccnc1)c1ccco1,2.7,18.5*,9.6,-3.0,0.0,2.3,-3.1,-0.7
O=C1CC(=O)N(Cc2ccco2)C(=O)N1,6.1,58.0*,-4.0,13.3,2.3,-2.7,0.9,1.2
Cc1ccsc1/C=C1/C(=O)NN(c2ccccc2)C1=O,10.2,3.5,4.8,-28.1,2.5,10.4,/,/
SMILES,UCH37 inh,PP1 inh,CTSL1 counter,UBC13 polyUb,PP5 primary,PREPL inhibitor,PP1 inh confirm,PP5 counter
O=C(OCC1OC(n2ncc(=O)[nH]c2=O)C(OC(=O)c2ccccc2)C1OC(=O)c1ccccc1)c1ccccc1 (stereo not given),4.1,24.0*,4.3,-38.0,2.3,-20.4,21.9*,4.4
COc1cccc(NC(=O)c2cc(-c3ccco3)nc3ccccc23)c1,-40.2,17.9*,6.5,-7.8,0.3,5.9,3.1,0.2
COc1ccc(C(=O)COC(=O)C(CCSC)NC(=O)COc2ccccc2)c(OC)c1 (stereo not given),-0.6,-4.3,-12.1,-0.5,4.2,-3.0,/,/
COc1cccc(C2C(C#N)=C(N)OC3=C2C(=O)CC(c2ccco2)C3)c1OCc1ccc(F)cc1 (stereo not given),-0.3,10.4,-3.1,-20.6,5.2,12.8,/,/
O=C(Nc1nnc(-c2cccs2)o1)c1cccc(Oc2ccccc2)c1,-3.3,28.7*,3.7,-19.1,-0.8,14.8,29.0*,-1.8
COc1cccc(/C=N/NC(=O)N/N=C/c2cccc(OC)c2O)c1O,/,21.5*,6.4,-10.1,-0.2,24.5,16.0*,-6.6
O=C(CNC(=O)c1cccc(Br)c1)NN=Cc1cn[nH]c1-c1ccccc1,3.7,/,/,/,/,/,/,/
O=C(CSc1ccc2nnc(-c3ccc(Cl)cc3)n2n1)N1CCCc2ccccc21,-9.5,24.3*,0.3,27.2,1.7,-5.5,13.2,-6.3
CCOc1cccc(/C=C/c2ccc3cccc(O)c3n2)c1O,-2.3,12.0,-1.5,-27.0,0.0,23.2,/,/
CCOC(=O)c1ccc(/C=C2/C=C(c3ccccc3)N(c3ccc(Cl)c(C(=O)O)c3)C2=O)cc1,-2.1,20.2*,-0.8,-25.8,4.6,9.2,13.0,-1.8
CCCCC1SC(=NN=Cc2ccc(OC)cc2)N(Cc2ccc(OC)cc2)C1=O (stereo not given),4.6,/,/,/,/,/,/,/
CC(=O)Nc1cccc(OCC(=O)Nc2ccccc2)c1,4.3,-0.3,-2.3,-10.9,0.3,1.5,/,/
COc1cc(C=NNC(=O)c2ccccc2NS(=O)(=O)c2cccs2)ccc1O,4.6,/,/,/,/,/,/,/
O=C(Nc1ccc(Br)cc1)C1C2C=CC3(O2)C1C(=O)N(CCN1CCCCC1)C3C(=O)NC1CCCCC1 (stereo not given),6.0,-3.0,7.7,7.1,0.3,41.0,/,/
COc1ccc2nc(N3C(=O)C(O)=C(C(=O)c4ccco4)C3c3ccccc3OC)sc2c1 (stereo not given),9.6,28.9*,3.8,-9.0,2.0,-0.2,20.3*,-1.9
O=C(O)c1ccccc1-c1nc2ccccc2c(=O)n1O,2.7,24.6*,-0.1,10.6,4.2,-5.2,29.9*,1.4
